Experiments:
Acetylcholinesterase = Acetylcholinesterase (Electrophorus electricus, UniProt O42275); assay: Inhibition of electric eel acetylcholinesterase using acetylthiocholine iodide as substrate preincubated for 15 mins followed by substrate addition by Ellman's method
Cholinesterase = Cholinesterase (Equus caballus, UniProt P81908); assay: Inhibition of horse serum butyrylcholinesterase using butyrylthiocholine iodide as substrate preincubated for 15 mins followed by substrate addition by Ellman's method
Procedure, shortened: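 Enzyme in 100 mM phosphate buffer pH 8.0 with sample (n-propanol as solvent and control) preincubated 15 min at 25°C. Reaction started with butyrylthiocholine iodide (0.79 mM solution) plus DTNB. Thiolate-DTNB yellow product followed at 412 nm. IC50 taken from inhibition (%) curves at five concentrations: 12.5, 25, 50, 100 and 200 µM.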

[1] = Antioxidant activity assessed as ABTS cation radical scavenging activity measured after 6 mins
[2] = Antioxidant activity assessed as cupric reducing antioxidant capacity measured after 1 hr; assay type: physicochemical
[3] = Selectivity index, ratio of IC50 for horse serum butyrylcholinesterase to IC50 for electric eel acetylcholinesterase
[4] = target: Cholinesterase (Equus caballus) (UniProt P81908); assay: Potency index, ratio of galanthamine IC50 to compound IC50 for horse serum butyrylcholinesterase
[5] = target: Cholinesterase (Equus caballus) (UniProt P81908); assay: Potency index, ratio of donepezil IC50 to compound IC50 for horse serum butyrylcholinesterase

Sequence of Acetylcholinesterase (O42275 whole entry): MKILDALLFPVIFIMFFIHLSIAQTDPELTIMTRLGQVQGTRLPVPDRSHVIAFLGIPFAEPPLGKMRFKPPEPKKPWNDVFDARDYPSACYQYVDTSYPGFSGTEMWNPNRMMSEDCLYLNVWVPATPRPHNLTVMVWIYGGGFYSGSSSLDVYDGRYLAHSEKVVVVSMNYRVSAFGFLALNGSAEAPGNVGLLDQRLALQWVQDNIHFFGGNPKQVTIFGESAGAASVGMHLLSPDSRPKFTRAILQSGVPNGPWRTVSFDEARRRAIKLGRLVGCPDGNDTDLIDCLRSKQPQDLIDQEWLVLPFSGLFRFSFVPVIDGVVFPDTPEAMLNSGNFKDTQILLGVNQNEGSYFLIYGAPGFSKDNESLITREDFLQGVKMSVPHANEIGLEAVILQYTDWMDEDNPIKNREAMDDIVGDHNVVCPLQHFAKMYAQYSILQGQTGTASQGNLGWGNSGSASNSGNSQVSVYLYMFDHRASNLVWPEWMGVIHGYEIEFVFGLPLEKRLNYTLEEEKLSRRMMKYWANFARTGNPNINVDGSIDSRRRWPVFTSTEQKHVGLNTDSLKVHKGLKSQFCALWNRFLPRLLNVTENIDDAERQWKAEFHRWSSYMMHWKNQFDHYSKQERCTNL
Sequence of Cholinesterase (P81908 whole entry): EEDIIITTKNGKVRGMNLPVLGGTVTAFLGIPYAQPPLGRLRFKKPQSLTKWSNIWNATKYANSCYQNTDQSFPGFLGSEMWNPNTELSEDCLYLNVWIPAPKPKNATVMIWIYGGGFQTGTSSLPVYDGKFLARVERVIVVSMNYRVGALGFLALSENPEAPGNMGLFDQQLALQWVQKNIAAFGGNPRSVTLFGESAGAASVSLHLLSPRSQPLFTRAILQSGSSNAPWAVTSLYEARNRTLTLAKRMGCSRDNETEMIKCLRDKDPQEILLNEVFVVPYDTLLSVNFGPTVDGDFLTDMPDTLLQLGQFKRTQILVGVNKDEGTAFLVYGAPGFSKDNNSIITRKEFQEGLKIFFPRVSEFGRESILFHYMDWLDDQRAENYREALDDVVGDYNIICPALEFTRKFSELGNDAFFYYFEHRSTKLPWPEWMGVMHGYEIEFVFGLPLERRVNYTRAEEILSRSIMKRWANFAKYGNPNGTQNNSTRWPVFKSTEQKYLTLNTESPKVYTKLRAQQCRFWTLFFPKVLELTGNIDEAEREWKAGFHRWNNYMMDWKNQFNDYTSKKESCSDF
Sequence of Cholinesterase (Equus caballus) (P81908 whole entry): as above

Compound | IC50 (Acetylcholinesterase) [µM] | IC50 (Cholinesterase) [µM] | IC50 ([1]; ABTS cation radical) [µM] | A0.5 [2] [µM] | Ratio IC50 [3] | IC50 [1] [µM] | Ratio IC50 [4] | Ratio IC50 [5]
O=C(Nc1ccc(Br)cc1)Nc1nc(-c2cc3cc([N+](=O)[O-])ccc3o2)cs1 | 28.2 | 34.5 | 194 | > 200 | 1.22 | – | – | –
O=c1c(O)c(-c2ccc(O)c(O)c2)oc2cc(O)cc(O)c12 [QUERCETIN] | – | – | 1.18 | 1.45 | – | – | – | –
O=C(Nc1ccc(Cl)cc1)Nc1nc(-c2cc3ccccc3o2)cs1 | 42.6 | 38.6 | 11.2 | > 200 | 0.91 | – | – | –
O=C(Nc1ccc(Br)cc1)Nc1nc(-c2cc3cc(Br)ccc3o2)cs1 | 11.9 | 35.8 | > 200 | > 200 | 3 | – | – | –
COc1cccc(NC(=O)Nc2nc(-c3cc4ccccc4o3)cs2)c1 | 48.9 | 59.6 | 0.2 | 104.46 | 1.22 | – | – | –
O=C(Nc1ccc([N+](=O)[O-])cc1)Nc1nc(-c2cc3cc(Br)ccc3o2)cs1 | 4.78 | 3.12 | > 200 | 120.74 | 0.65 | – | – | –
COc1cccc(NC(=O)Nc2nc(-c3cc4cc(Br)ccc4o3)cs2)c1 | 29.4 | 13.9 | > 200 | > 200 | 0.47 | – | – | –
O=C(Nc1cccc(F)c1)Nc1nc(-c2cc3ccccc3o2)cs1 | 49 | 18 | 4.52 | 126.52 | 0.37 | – | – | –
O=C(Nc1nc(-c2cc3ccccc3o2)cs1)Nc1ccccc1F | 30.9 | 41.7 | 2.63 | 102.43 | 1.35 | – | – | –
COc1ccccc1NC(=O)Nc1nc(-c2cc3ccccc3o2)cs1 | 61 | 81.3 | 47.4 | > 200 | 1.33 | – | – | –
O=C(Nc1ccccc1)Nc1nc(-c2cc3ccccc3o2)cs1 | 24.7 | 21.3 | 28.2 | 132 | 0.86 | – | – | –
O=C(Nc1cccc([N+](=O)[O-])c1)Nc1nc(-c2cc3cc(Br)ccc3o2)cs1 | 17.4 | 79 | 159 | > 200 | 4.53 | – | – | –
O=C(Nc1ccc(F)cc1)Nc1nc(-c2cc3cc(Br)ccc3o2)cs1 | 35.6 | 64.3 | > 200 | 146.78 | 1.81 | – | – | –
O=C(Nc1cccc([N+](=O)[O-])c1)Nc1nc(-c2cc3ccccc3o2)cs1 | 41.2 | 26.8 | – | > 200 | 0.65 | 1.26 | – | –
O=C(Nc1ccc(I)cc1)Nc1nc(-c2cc3cc(Br)ccc3o2)cs1 | 6.42 | 43.6 | > 200 | > 200 | 6.8 | – | – | –
O=C(Nc1cccc(F)c1)Nc1nc(-c2cc3cc(Br)ccc3o2)cs1 | 29.4 | 40.2 | > 200 | > 200 | 1.37 | – | – | –
COc1ccc(NC(=O)Nc2nc(-c3cc4ccccc4o3)cs2)cc1 | 52.5 | 74.3 | 17.4 | 146.34 | 1.42 | – | – | –
O=C(Nc1ccc(I)cc1)Nc1nc(-c2cc3cc([N+](=O)[O-])ccc3o2)cs1 | 5.53 | 2.03 | 62.4 | > 200 | 0.37 | – | 8.5 | 2.3
O=C(Nc1ccccc1)Nc1nc(-c2cc3cc(Br)ccc3o2)cs1 | 23.3 | 35 | > 200 | > 200 | 1.5 | – | – | –
O=C(Nc1ccc([N+](=O)[O-])cc1)Nc1nc(-c2cc3ccccc3o2)cs1 | 5.23 | 3.44 | 19.3 | > 200 | 0.66 | – | – | –

Compound | IC50 (Acetylcholinesterase) [µM] | IC50 (Cholinesterase) [µM] | IC50 ([1]; ABTS cation radical) [µM] | A0.5 [2] [µM] | Ratio IC50 [3] | IC50 [1] [µM] | Ratio IC50 [4] | Ratio IC50 [5]
COc1ccc(NC(=O)Nc2nc(-c3cc4cc([N+](=O)[O-])ccc4o3)cs2)cc1 | 34.1 | 49.2 | 121 | > 200 | 1.44 | – | – | –
O=C(Nc1ccc(Br)cc1)Nc1nc(-c2cc3ccccc3o2)cs1 | 32.8 | 55.2 | > 200 | > 200 | 1.68 | – | – | –
O=C(Nc1ccc(I)cc1)Nc1nc(-c2cc3ccccc3o2)cs1 | 21.4 | 41.3 | 62 | 133 | 1.93 | – | – | –
O=C(Nc1ccc(Cl)cc1)Nc1nc(-c2cc3cc(Br)ccc3o2)cs1 | 22.2 | 36.9 | > 200 | > 200 | 1.66 | – | – | –
O=C(Nc1ccccc1)Nc1nc(-c2cc3cc([N+](=O)[O-])ccc3o2)cs1 | 4.42 | 2.26 | 183 | > 200 | 0.51 | – | – | –
O=C(Nc1nc(-c2cc3cc(Br)ccc3o2)cs1)Nc1ccccc1F | 3.85 | 9.25 | > 200 | > 200 | 2.4 | – | – | –
COc1ccccc1NC(=O)Nc1nc(-c2cc3cc(Br)ccc3o2)cs1 | 78.8 | 154 | 77.2 | 92.68 | 1.95 | – | – | –
O=C(Nc1ccc([N+](=O)[O-])cc1)Nc1nc(-c2cc3cc([N+](=O)[O-])ccc3o2)cs1 | 25.2 | 25.6 | 100 | > 200 | 1.02 | – | – | –
O=C(Nc1nc(-c2cc3ccccc3o2)cs1)Nc1ccccc1[N+](=O)[O-] | 41.9 | 79.9 | 20.3 | 100.33 | 1.91 | – | – | –
O=C(Nc1cccc(Cl)c1)Nc1nc(-c2cc3ccccc3o2)cs1 | 9.67 | 21.5 | 14.1 | > 200 | 2.22 | – | – | –
O=C(Nc1ccc(F)cc1)Nc1nc(-c2cc3cc([N+](=O)[O-])ccc3o2)cs1 | 41.1 | 47.6 | 123 | > 200 | 1.16 | – | – | –
Cc1ccc(NC(=O)Nc2nc(-c3cc4cc(Br)ccc4o3)cs2)cc1 | 32.5 | 5.65 | > 200 | > 200 | 0.17 | – | – | –
O=C(Nc1ccc(Cl)cc1)Nc1nc(-c2cc3cc([N+](=O)[O-])ccc3o2)cs1 | 30.6 | 26.6 | 117 | > 200 | 0.87 | – | – | –
O=C(Nc1ccc(F)cc1)Nc1nc(-c2cc3ccccc3o2)cs1 | 55 | 7.45 | 1.13 | 110.31 | 0.14 | – | – | –
O=C(Nc1nc(-c2cc3cc(Br)ccc3o2)cs1)Nc1ccccc1[N+](=O)[O-] | 8.82 | 5.12 | 166 | 122.22 | 0.58 | – | – | –
COc1ccc(NC(=O)Nc2nc(-c3cc4cc(Br)ccc4o3)cs2)cc1 | 32.8 | 31 | > 200 | > 200 | 0.95 | – | – | –
Cc1ccc(NC(=O)Nc2nc(-c3cc4ccccc4o3)cs2)cc1 | 10.4 | 56.3 | 0.5 | 192.91 | 5.41 | – | – | –
O=C(Nc1cccc(Cl)c1)Nc1nc(-c2cc3cc(Br)ccc3o2)cs1 | 7.93 | 26.3 | > 200 | > 200 | 3.32 | – | – | –
O=C(Nc1ccc(Cl)c(Cl)c1)Nc1nc(-c2cc3ccccc3o2)cs1 | 52 | 75.6 | > 200 | > 200 | 1.45 | – | – | –

From ChEMBL document CHEMBL3616456, “Potential of aryl-urea-benzofuranylthiazoles hybrids as multitasking agents in Alzheimer's disease” (Eur J Med Chem, 2015)
